ChEMBL document CHEMBL1144557, “The novel C-5 aryl, alkenyl, and alkynyl substituted uracil derivatives of L-ascorbic acid: synthesis, cytostatic, and antiviral activity evaluations” (Bioorg Med Chem, 2007)
In brackets after ≈: the same amount, converted by molar mass.

Legend:
Human alphaherpesvirus 1 [1] = test: Antiviral activity against HSV1 TK- KOS ACV -induced cytopathogenicity in HEL cells; format: functional; details: Human alphaherpesvirus 1, KOS
MCF7 = test: Antiproliferative activity against human MCF7 cells after 72 hrs by MTT assay; format: functional, cell-based; details: MCF7, 72 h
Summary of the method: (§1)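 Monolayers grown in DMEM with 10% FBS, 2 mM L-glutamine and penicillin/streptomycin at 37 °C, 5% CO2. Seeded at 1 × 10⁴–3 × 10⁴ cells/mL on day 0. Compounds from 0.04 M DMSO stocks added at five 10-fold dilutions (10⁻⁸–10⁻⁴ M final), with matched DMSO controls, for 72 h. MTT added for 4 h, formazan dissolved in DMSO, absorbance read at 570 nm. Percentage growth calculated against time-zero and untreated OD. IC50 is 50% inhibition of proliferation.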

CCRF-CEM = test: Antiproliferative activity against human CEM cells; format: functional, cell-based
Summary of the method: (§2)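 Suspension cells seeded at 50 × 10³ cells/well with a range of test compound concentrations. Cell number counted with a Coulter counter after 2 days (L1210) or 3 days (Molt4/C8, CEM). IC50 is the concentration that cuts cell growth by 50% versus untreated controls, read from plots of cell number (% of control) against concentration.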

WI-38 = test: Antiproliferative activity against human WI38 cells after 72 hrs by MTT assay; format: functional, cell-based; details: WI-38, 72 h; summary of the method: as §1
Sindbis virus = test: Antiviral activity against Sindbis virus-induced cytopathogenicity in Vero cells; format: functional
[2] = Cytotoxicity against HEL cells; format: cell-based; details: human
Summary of the method: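 Cells seeded at 5 × 10³ cells/well and exposed to medium containing a range of test compound concentrations. After 3 days at 37 °C, cell morphology examined microscopically. Reported as minimum cytotoxic concentration (MCC), the concentration causing a microscopically detectable alteration of normal cell morphology.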

Human alphaherpesvirus 1 [3] = test: Antiviral activity against HSV1 KOS-induced cytopathogenicity in HEL cells; format: functional; details: Human alphaherpesvirus 1, KOS
L1210 = test: Antiproliferative activity against mouse L1210 cells; format: functional, cell-based; summary of the method: as §2
Human alphaherpesvirus 2 = test: Antiviral activity against HSV2 G-induced cytopathogenicity in HEL cells; format: functional; details: Human alphaherpesvirus 2, G
Punta Toro virus = test: Antiviral activity against Punta Toro virus-induced cytopathogenicity in Vero cells; format: functional
MIA PaCa-2 = test: Antiproliferative activity against human MiaPaCa2 cells after 72 hrs by MTT assay; format: functional, cell-based; details: Homo sapiens, MIA PaCa-2, 72 h; read-out: IC50; summary of the method: as §1
[4] = test system: Vesicular stomatitis virus; test: Antiviral activity against in Vesicular stomatitis virus-induced cytopathogenicity in HEL cells; format: functional
Coxsackievirus B4 = test: Antiviral activity against Coxsackie virus B4-induced cytopathogenicity in Vero cells; format: functional; details: Enterovirus B
[5] = Antiproliferative activity against human Molt4/C8 cells; format: functional, cell-based; details: MOLT-4; summary of the method: as §2
SW-620 = test: Antiproliferative activity against human SW620 cells after 72 hrs by MTT assay; format: functional, cell-based; details: SW-620, 72 h; summary of the method: as §1
HEp-2 = test: Antiproliferative activity against human Hep2 cells after 72 hrs by MTT assay; format: functional, cell-based; details: HEp-2, 72 h; summary of the method: as §1
HeLa = test: Antiproliferative activity against human HeLa cells after 72 hrs by MTT assay; format: functional, cell-based; summary of the method: as §1
[6] = test system: Vesicular stomatitis virus; test: Antiviral activity against in Vesicular stomatitis virus- induced cytopathogenicity in HeLa cells; format: functional

| Structure (SMILES) | MIC (Human alphaherpesvirus 1 [1]) [µM] | IC50 (MCF7) [µM] | IC50 (CCRF-CEM) [µM] | IC50 (WI-38) [µM] | MIC (Sindbis virus) [µM] | MCC [2] [µM] | MIC (Human alphaherpesvirus 1 [3]) [µM] | IC50 (L1210) [µM] | MIC (Human alphaherpesvirus 2) [µM] | MIC (Punta Toro virus) [µM] | IC50 (MIA PaCa-2) [µM] | MIC [4] [µM] | MIC (Coxsackievirus B4) [µM] | IC50 [5] [µM] | IC50 (SW-620) [µM] | IC50 (HEp-2) [µM] | IC50 (HeLa) [µM] | MIC [6] [µM] |
| --- | --- | --- | --- | --- | --- | --- | --- | --- | --- | --- | --- | --- | --- | --- | --- | --- | --- | --- |
| C=Cc1cn(C/C=C2\OC(=O)C(OCc3ccccc3)=C2OCc2ccccc2)c(=O)[nH]c1=O | > 18 | 3.8 | 7.2 | 14.3 | > 18 | 87 | > 18 | 7.2 | > 18 | > 18 | 22 | > 18 | > 18 | 7.6 | 15.6 | 14.2 | 14.5 | > 18 |
| O=C1O/C(=C\Cn2cc(-c3ccccc3)c(=O)[nH]c2=O)C(O)=C1O | > 100 | > 100 | 282 | > 100 | > 100 | 100 | > 100 | 354 | > 100 | > 100 | > 100 | > 100 | > 100 | 322 | > 100 | > 100 | > 100 | > 100 |
| O=C1O/C(=C\Cn2cc(-c3cccs3)c(=O)[nH]c2=O)C(O)=C1O | > 100 | > 100 | > 500 | > 100 | > 100 | 100 | > 100 | > 500 | > 100 | > 100 | > 100 | > 100 | > 100 | > 500 | > 100 | > 100 | > 100 | > 100 |
| O=C1O/C(=C\Cn2cc(C#Cc3ccccc3)c(=O)[nH]c2=O)C(O)=C1O | > 4 | 1 | 7.6 | 1 | > 4 | 20 | > 4 | 8.1 | 4 (≈ 1.41 µg/mL) | > 4 | 3 | 4 (≈ 1.41 µg/mL) | > 4 | 8.2 | 4 | 3 | 2 | > 4 |
| C#Cc1cn(C/C=C2\OC(=O)C(O)=C2O)c(=O)[nH]c1=O | > 4 | 13 | 23 | 11 | > 4 | 20 | > 4 | 15 | > 4 | 4 (≈ 1.1 µg/mL) | 13 | > 4 | > 4 | 37 | 17 | 12 | 13 | > 4 |
| C#Cc1cn(C/C=C2\OC(=O)C(OCc3ccccc3)=C2OCc2ccccc2)c(=O)[nH]c1=O | > 18 | 2.9 | 4.6 | 1.5 | > 18 | ≥ 18 | > 18 | 6.8 | > 18 | > 18 | 8.7 | > 18 | > 18 | 7.2 | 5 | 4.6 | 3.2 | > 18 |
| O=C1O/C(=C\Cn2cc(-c3ccco3)c(=O)[nH]c2=O)C(O)=C1O | > 100 | > 100 | 436 | > 100 | > 100 | 100 | > 100 | ≥ 500 | > 100 | > 100 | > 100 | > 100 | > 100 | ≥ 500 | > 100 | > 100 | > 100 | > 100 |
